# IMP-1 inhibitor – inhibitors of Pseudomonas aeruginosa IMP-1 metallo-beta-lactamase; purified IMP-1, nitrocefin hydrolysis, epi-absorbance fluorescence; 290,000 tested, 0.45% active; AID 1556; inhibition, % at 5.6 µM;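 active = inhibition above the mean plus 3 SD of all compounds in the same screening run, cut at about 4.5% in these data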
#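 System: purified IMP-1; amount: IMP-1 0.2 nM before substrate addition; compound: single dose, 5.6 µM; times: 25 °C, 15 min preincubation, 25 min reaction; signal: Epi-absorbance via hydrolysed-nitrocefin quenching of white-plate fluorescence, 480/530 nm, EDTA stop; benchmarks: DMSO with and without IMP-1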
# M18AAP inhibitor – PfM18AAP enzyme inhibition. inhibition, % at 7.35 µM. 290,000 tested, 1.2% active. recombinant PfM18AAP, H-Glu-NHMec fluorogenic cleavage;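 active = inhibition above the campaign mean inhibition over all tested compounds plus 3 SD, cut at about 28% in these data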
# sPLA2-III inh – Inhibits HGIII-sPLA2 liposome hydrolysis, primary screen | Q9NZ20 | QFRET BODIPY PC-A2 liposome hydrolysis, fluorescence | inhibition, % at 12.2 µM | 370,000 tested, 0.56% active | AID 743126;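 active = inhibition above mean plus 3 SD of compounds lying within the high and low control bounds, cut at about 19% in these data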
# Target sequence (Q9NZ20 whole entry, looked up): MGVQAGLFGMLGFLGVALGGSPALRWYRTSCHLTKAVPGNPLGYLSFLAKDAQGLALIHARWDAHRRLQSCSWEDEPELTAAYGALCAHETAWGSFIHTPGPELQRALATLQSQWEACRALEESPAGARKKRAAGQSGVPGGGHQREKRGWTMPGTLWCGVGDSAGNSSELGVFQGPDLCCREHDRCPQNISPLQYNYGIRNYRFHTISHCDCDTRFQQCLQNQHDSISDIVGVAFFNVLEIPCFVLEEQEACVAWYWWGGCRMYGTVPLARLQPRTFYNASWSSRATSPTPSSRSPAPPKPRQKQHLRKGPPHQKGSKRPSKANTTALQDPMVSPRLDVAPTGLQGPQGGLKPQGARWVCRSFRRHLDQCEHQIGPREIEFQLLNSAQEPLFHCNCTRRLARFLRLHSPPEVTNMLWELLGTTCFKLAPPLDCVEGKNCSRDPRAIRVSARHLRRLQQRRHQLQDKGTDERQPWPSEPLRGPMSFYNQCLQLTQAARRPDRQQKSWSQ
# VIM-2 inh – blocks Pseudomonas aeruginosa VIM-2 metallo-beta-lactamase; inhibition, % at 5.6 µM; 290,000 tested, 0.89% active; AID 1527; purified VIM-2, nitrocefin hydrolysis, epi-absorbance fluorescence;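 active = inhibition above the mean of all tested compounds plus 3 SD, cutoff set per screening run, cut at about 7.5% in these data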;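 also: red hydrolysis product quenches plate fluorescence so inhibitors raise well fluorescence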
# Numbers stand for hits; – = inactive; · = no result shown. Compounds with a hit are over-represented: about 2.4% of the library has one in this group of screens.
SMILES,IMP-1 inhibitor,M18AAP inhibitor,sPLA2-III inh,VIM-2 inh
Cc1nc(N2CCN(C(=O)COc3ccccc3C)CC2)c2c3c(sc2n1)CCCC3,·,·,–,·
CCC(C(=O)O)N1C(=O)/C(=C/C(C)=C/c2ccccc2)SC1=S (stereo not given),–,–,–,8.2
C=CCn1c(SCC(=O)Nc2ccccc2-c2ccccc2)nnc1-c1ccc(Cl)cc1,·,·,–,·
Fc1ccccc1NC(=S)NNc1ncc(C(F)(F)F)cc1Cl,–,28,–,–
COc1cc(/C=N/Nc2cccc3cccnc23)cc(OC)c1O,–,30,–,–
COc1ccc(Cl)cc1C(=O)OCC(=O)NC(=O)c1cccn1C,–,–,–,11
C#CCOCCOCCOCCNc1nc(N2CCN(C(=O)[C@H]([C@@H](C)CC)n3cc([C@@H](N)CO)nn3)CC2)nc(N2CCN(C(=O)[C@H](CCCCN)n3cc([C@@H](N)C(C)CC)nn3)CC2)n1 (stereo not given in full),14,–,–,–
COc1ccc(CCNC(=O)c2cc3c(=O)n4cccc(C)c4nc3s2)cc1OC,–,–,–,10
C=C(C)Cn1c(SCC(=O)N/N=C(\C)c2ccc([N+](=O)[O-])cc2)nnc1-c1ccc(Br)cc1,·,·,–,·
O=c1[nH]c2cc(Br)c(Br)nc2[nH]1,·,·,–,·
O=C(CN1CCN(c2ccccc2)CC1)N1CCc2ccccc21,–,–,–,–
O=C(O)C(CCCCN1C(=O)c2ccccc2C1=O)N1C(=O)c2ccccc2C1=O (stereo not given),18,–,–,–
Cc1cc(=O)oc2cc(OCC(=O)NCCCn3ccnc3)ccc12,–,–,–,12
O=C(O)CCn1c(-c2ccccc2)cc2c1CCCC2=O,–,29,–,–
COc1ccc(CCNC(=O)c2nc3ncccn3n2)cc1OC,–,–,–,–
OC[C@@H]1CN(Cc2ccccc2)C[C@H](n2ccc3c(N4CCCC4)ncnc32)O1,·,·,–,·
COc1ccccc1C#Cc1ccc2c(=O)c3ccccc3n(C)c2c1,6.8,30,–,–
CC(=O)Nc1c(-c2ccc(F)cc2)nc2ncccn12,·,·,–,·
O=C(O)CCC(=O)NNc1nc(-c2ccccc2)c2cc(Cl)ccc2n1,–,30,–,–
O=C(NCCCn1ccnc1)C(=O)NCC1OCCCN1S(=O)(=O)c1ccccc1 (stereo not given),10,–,–,–
Cc1nc(N(C)C)c2sc(=S)n(C)c2n1,–,–,–,7.9
Fc1cccc(/C=N/Nc2ccc3ccccc3n2)c1,–,–,20,–
Cc1ccc2c(c1)SC1=NC(c3ccccc3)(C(F)(F)F)NC(=O)N12 (stereo not given),5.7,–,·,–
O=C(C(=O)N1CCN(c2ccncc2)CC1)c1cccc(Br)c1,·,·,–,·
COc1ccc(CCNc2nc3ccccc3n3cnnc23)cc1OC,–,–,–,–
SMILES,IMP-1 inhibitor,M18AAP inhibitor,sPLA2-III inh,VIM-2 inh
Cc1c(O)ccc(-c2n[nH]c(C(=O)O)c2-c2nc3ccccc3s2)c1O,–,30,–,–
N#CC1C(=O)NC(=O)C(C#N)C12CCCC2 (stereo not given),·,·,–,·
Cn1c(=O)c2c(SCC(=O)N3CCOCC3)nc(-c3ccccc3F)nc2n(C)c1=O,–,–,–,7.9
CCN(CC)c1ccc(/C=N/N=C(N)N)c(O)c1,–,29,–,–
c1cc2c(cc1-c1csc(NNC3=NCCCCC3)n1)OCCO2,–,41,–,–
c1ccc2c(Nc3ccc(N4CCOCC4)cc3)nc(N3CCOCC3)nc2c1,–,–,–,9.4
CCC(=O)/C=C1\Sc2ccc(OC)cc2N1CCO,–,30,–,–
CCS(=O)(=O)Nc1cccc(-c2ccc3nnc(-c4cccnc4)n3n2)c1,–,–,–,8.9
CSC1=N/C(=C/c2cccnc2)C(=O)N1Cc1ccccc1,–,–,–,–
CCOC(=O)c1sc(N2C(=O)C(O)=C(C(=O)c3ccco3)C2c2ccccc2)nc1C (stereo not given),–,–,·,–
COc1ccc(-c2cc(=O)oc3cc(O)ccc23)cc1,–,–,–,8.6
Cc1cc(C)cc(C(=O)OCCN(C)C2CN(Cc3cn(Cc4ccccc4C(F)(F)F)nn3)S(=O)(=O)C2)c1 (stereo not given),·,·,–,·
Cc1[nH]n(-c2ccccc2)c(=O)c1C(=O)c1ccccc1,–,–,–,–
COc1ccc(-n2cc(COC(=O)NCCc3ccccc3)nn2)cc1,·,·,–,·
O=C(COc1cc2oc(=O)c3c(c2cc1Cl)CCC3)NCc1ccccn1,–,–,·,10
CCCc1nc2sc3c(SCC(=O)NCc4ccco4)ncnc3c2c2c1CCC2,15,–,–,–
CCN(CC)C(=O)CC[C@H]1CC[C@]2(CCCN(C(=O)c3ccccc3)C2)O1,·,·,–,·

# Screening results as filed in PubChem BioAssay.
